The source made the active and inactive calls. The calls are words filed in the database; no cut-off is given here.
Assays:
Format in all cases: nucleic-acid assay
Nucleic Acid [1] = experiment: Binding affinity to r-(CGCUGGGCGUUAAUCAAAGAGGCGAAC)-RNA assessed as melting temperature at 1.5 uM by UV-visible spectrophotometry
How it was run: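 Each strand at 1.5 µM: ODN plus complementary 27-mer RNA in 100 mM NaCl, 50 mM MES pH 5. Samples were heated at 85 °C for 10 min and cooled slowly. Melting curves were recorded at 260 nm while warming 20 to 80 °C at 1.0 °C/min to obtain Tm.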

Nucleic Acid [2] = experiment: Binding affinity to FAM-tagged d-(GAAAYAAGAGGAAAGA)-DNA assessed as crosslinking at 10 uM by alkylation method
How it was run: (§1)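 Reactive ODN at 10 µM with 1 µM FAM-labeled target DNA or RNA in 100 mM NaCl, 50 mM MES pH 5 plus RNase OUT, mixed at 0 °C and then incubated at 37 °C. Reactions were stopped at set times with formamide/EDTA/bromophenol blue buffer. Products were resolved on 15% denaturing polyacrylamide gel with 7 M urea, and FAM band intensities were quantified to give crosslinking yield.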

Nucleic Acid [3] = experiment: Binding affinity to FAM-tagged r-(GAAAYAAGAGGAAAGA)-RNA assessed as crosslinking at 10 uM by alkylation method; how it was run: as §1

Tm (Nucleic Acid [1]) [°C]	Activity (Nucleic Acid [2])	Activity (Nucleic Acid [3])	Compound
55.8	–	–	Cc1cn([C@H]2C[C@H](OP(=O)(O)OC[C@H]3O[C@@H](n4cc(C)c(=O)[nH]c4=O)C[C@@H]3OP(=O)(O)OC[C@H]3O[C@@H](n4ccc(N)nc4=O)[C@H](O)[C@@H]3OP(=O)(O)OC[C@H]3O[C@@H](n4cnc5c(=O)[nH]c(N)nc54)[C@H](O)[C@@H]3OP(=O)(O)OC[C@H]3O[C@@H](n4ccc(N)nc4=O)[C@H](O)[C@@H]3OP(=O)(O)OC[C@H]3O[C@@H](n4ccc(N)nc4=O)[C@H](O)[C@@H]3OP(=O)(O)OC[C@H]3O[C@@H](n4cc(C)c(=O)[nH]c4=O)C[C@@H]3OP(=O)(O)OC[C@H]3O[C@@H](n4ccc(N)nc4=O)[C@H](O)[C@@H]3OP(=O)(O)OC[C@H]3O[C@@H](n4cc(C)c(=O)[nH]c4=O)C[C@@H]3OP(=O)(O)OC[C@H]3O[C@@H](n4cc(C)c(=O)[nH]c4=O)C[C@@H]3OP(=O)(O)OC[C@H]3O[C@@H](n4cc(C)c(=O)[nH]c4=O)C[C@@H]3OP(=O)(O)OC[C@H]3O[C@@H](n4cnc5c(=O)[nH]c(N)nc54)[C@H](O)[C@@H]3OP(=O)(O)OC[C@H]3O[C@@H](n4cnc5c(N)ncnc54)[C@H](O)[C@@H]3OP(=O)(O)OC[C@H]3O[C@@H](n4cc(C)c(=O)[nH]c4=O)C[C@@H]3OP(=O)(O)OC[C@H]3O[C@@H](n4cc(C)c(=O)[nH]c4=O)C[C@@H]3OP(=O)(O)OC[C@H]3O[C@@H](n4cnc5c(N)ncnc54)[C@H](O)[C@@H]3OP(=O)(O)OC[C@H]3O[C@@H](n4cnc5c(N)ncnc54)[C@H](O)[C@@H]3OP(=O)(O)OC[C@H]3O[C@@H](n4ccc(N)nc4=O)[C@H](O)[C@@H]3OP(=O)(O)OC[C@H]3O[C@@H](n4cnc5c(=O)[nH]c(N)nc54)[C@H](O)[C@@H]3OP(=O)(O)OC[C@H]3O[C@@H](n4ccc(N)nc4=O)[C@H](O)[C@@H]3OP(=O)(O)OC[C@H]3O[C@@H](n4ccc(N)nc4=O)[C@H](O)[C@@H]3OP(=O)(O)O)[C@@H](CO)O2)c(=O)[nH]c1=O
–	inactive	inactive	CSCCc1nc(N)nc2c1ncn2C[C@H]1C[C@H](OP(=O)(O)OC[C@H]2O[C@@H](n3cc(C)c(=O)[nH]c3=O)C[C@@H]2OP(=O)(O)OC[C@H]2O[C@@H](n3cc(C)c(=O)[nH]c3=O)C[C@@H]2OP(=O)(O)OC[C@H]2O[C@@H](n3ccc(N)nc3=O)[C@H](O)[C@@H]2OP(=O)(O)OC[C@H]2O[C@@H](n3cc(C)c(=O)[nH]c3=O)C[C@@H]2OP(=O)(O)OC[C@H]2O[C@@H](n3ccc(N)nc3=O)[C@H](O)[C@@H]2OP(=O)(O)OC[C@H]2O[C@@H](n3ccc(N)nc3=O)[C@H](O)[C@@H]2OP(=O)(O)OC[C@H]2O[C@@H](n3cc(C)c(=O)[nH]c3=O)C[C@@H]2OP(=O)(O)OC[C@H]2O[C@@H](n3cc(C)c(=O)[nH]c3=O)C[C@@H]2OP(=O)(O)OC[C@H]2O[C@@H](n3cc(C)c(=O)[nH]c3=O)C[C@@H]2OP(=O)(O)OC[C@H]2O[C@@H](n3ccc(N)nc3=O)[C@H](O)[C@@H]2OP(=O)(O)OC[C@H]2O[C@@H](n3cc(C)c(=O)[nH]c3=O)C[C@@H]2OP(=O)(O)O)[C@@H](COP(=O)(O)O[C@H]2C[C@H](n3cc(C)c(=O)[nH]c3=O)O[C@@H]2COP(=O)(O)O[C@H]2C[C@H](n3cc(C)c(=O)[nH]c3=O)O[C@@H]2COP(=O)(O)O[C@H]2C[C@H](n3cc(C)c(=O)[nH]c3=O)O[C@@H]2COP(=O)(O)O[C@H]2[C@@H](O)[C@H](n3ccc(N)nc3=O)O[C@@H]2CO)O1
–	inactive	inactive	CSCCc1nc(N)nc2c1ncn2CCCC[C@H]1C[C@H](OP(=O)(O)OC[C@H]2O[C@@H](n3cc(C)c(=O)[nH]c3=O)C[C@@H]2OP(=O)(O)OC[C@H]2O[C@@H](n3cc(C)c(=O)[nH]c3=O)C[C@@H]2OP(=O)(O)OC[C@H]2O[C@@H](n3ccc(N)nc3=O)[C@H](O)[C@@H]2OP(=O)(O)OC[C@H]2O[C@@H](n3cc(C)c(=O)[nH]c3=O)C[C@@H]2OP(=O)(O)OC[C@H]2O[C@@H](n3ccc(N)nc3=O)[C@H](O)[C@@H]2OP(=O)(O)OC[C@H]2O[C@@H](n3ccc(N)nc3=O)[C@H](O)[C@@H]2OP(=O)(O)OC[C@H]2O[C@@H](n3cc(C)c(=O)[nH]c3=O)C[C@@H]2OP(=O)(O)OC[C@H]2O[C@@H](n3cc(C)c(=O)[nH]c3=O)C[C@@H]2OP(=O)(O)OC[C@H]2O[C@@H](n3cc(C)c(=O)[nH]c3=O)C[C@@H]2OP(=O)(O)OC[C@H]2O[C@@H](n3ccc(N)nc3=O)[C@H](O)[C@@H]2OP(=O)(O)OC[C@H]2O[C@@H](n3cc(C)c(=O)[nH]c3=O)C[C@@H]2OP(=O)(O)O)[C@@H](COP(=O)(O)O[C@H]2C[C@H](n3cc(C)c(=O)[nH]c3=O)O[C@@H]2COP(=O)(O)O[C@H]2C[C@H](n3cc(C)c(=O)[nH]c3=O)O[C@@H]2COP(=O)(O)O[C@H]2C[C@H](n3cc(C)c(=O)[nH]c3=O)O[C@@H]2COP(=O)(O)O[C@H]2[C@@H](O)[C@H](n3ccc(N)nc3=O)O[C@@H]2CO)O1
–	inactive	inactive	CSCCc1nc(N)nc2c1ncn2[C@H]1C[C@H](OP(=O)(O)OC[C@H]2O[C@@H](n3cc(C)c(=O)[nH]c3=O)C[C@@H]2OP(=O)(O)OC[C@H]2O[C@@H](n3cc(C)c(=O)[nH]c3=O)C[C@@H]2OP(=O)(O)OC[C@H]2O[C@@H](n3ccc(N)nc3=O)[C@H](O)[C@@H]2OP(=O)(O)OC[C@H]2O[C@@H](n3cc(C)c(=O)[nH]c3=O)C[C@@H]2OP(=O)(O)OC[C@H]2O[C@@H](n3ccc(N)nc3=O)[C@H](O)[C@@H]2OP(=O)(O)OC[C@H]2O[C@@H](n3ccc(N)nc3=O)[C@H](O)[C@@H]2OP(=O)(O)OC[C@H]2O[C@@H](n3cc(C)c(=O)[nH]c3=O)C[C@@H]2OP(=O)(O)OC[C@H]2O[C@@H](n3cc(C)c(=O)[nH]c3=O)C[C@@H]2OP(=O)(O)OC[C@H]2O[C@@H](n3cc(C)c(=O)[nH]c3=O)C[C@@H]2OP(=O)(O)OC[C@H]2O[C@@H](n3ccc(N)nc3=O)[C@H](O)[C@@H]2OP(=O)(O)OC[C@H]2O[C@@H](n3cc(C)c(=O)[nH]c3=O)C[C@@H]2OP(=O)(O)O)[C@@H](COP(=O)(O)O[C@H]2C[C@H](n3cc(C)c(=O)[nH]c3=O)O[C@@H]2COP(=O)(O)O[C@H]2C[C@H](n3cc(C)c(=O)[nH]c3=O)O[C@@H]2COP(=O)(O)O[C@H]2C[C@H](n3cc(C)c(=O)[nH]c3=O)O[C@@H]2COP(=O)(O)O[C@H]2[C@@H](O)[C@H](n3ccc(N)nc3=O)O[C@@H]2CO)O1

Reference: ChEMBL document CHEMBL1157100, “The alkyl-connected 2-amino-6-vinylpurine (AVP) crosslinking agent for improved selectivity to the cytosine base in RNA” (Bioorg Med Chem, 2010)
